Measurements reported in ChEMBL document CHEMBL1165965, “Synthesis and structure-activity relationships of 1,2,3,4-tetrahydropyrido[2,3-b]pyrazines as potent and selective inhibitors of the anaplastic lymphoma kinase” (Bioorg Med Chem, 2010).

Columns and labels:
[1] = target: T1, Activin receptor type-1B (Homo sapiens) (UniProt P36896); assay: Inhibition of ACVR1B at 1 uM
T1 sequence (whole entry): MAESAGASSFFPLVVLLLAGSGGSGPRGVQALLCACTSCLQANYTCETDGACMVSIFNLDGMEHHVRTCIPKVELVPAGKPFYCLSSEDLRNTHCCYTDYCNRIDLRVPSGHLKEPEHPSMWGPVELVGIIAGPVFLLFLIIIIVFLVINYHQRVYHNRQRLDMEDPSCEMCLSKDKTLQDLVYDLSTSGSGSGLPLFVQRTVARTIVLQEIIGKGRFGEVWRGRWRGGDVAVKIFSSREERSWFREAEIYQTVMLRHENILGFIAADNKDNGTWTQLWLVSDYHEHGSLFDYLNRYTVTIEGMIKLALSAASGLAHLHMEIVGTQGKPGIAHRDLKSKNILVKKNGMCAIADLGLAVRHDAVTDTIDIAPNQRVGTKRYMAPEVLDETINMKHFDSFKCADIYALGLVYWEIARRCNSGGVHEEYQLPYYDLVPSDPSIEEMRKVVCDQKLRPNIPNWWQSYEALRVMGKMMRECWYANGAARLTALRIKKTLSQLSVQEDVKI
How it was run: (§1)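 Ambit KINOMEscan screen at a single concentration across a 250–400 kinase panel, recorded as percent inhibition. Selectivity was expressed as S(90), the fraction of kinases inhibited >90%.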

[2] = target: T2, Mitogen-activated protein kinase kinase kinase 13 (Homo sapiens) (UniProt O43283); assay: Inhibition of LZK at 1 uM
T2 sequence (whole entry): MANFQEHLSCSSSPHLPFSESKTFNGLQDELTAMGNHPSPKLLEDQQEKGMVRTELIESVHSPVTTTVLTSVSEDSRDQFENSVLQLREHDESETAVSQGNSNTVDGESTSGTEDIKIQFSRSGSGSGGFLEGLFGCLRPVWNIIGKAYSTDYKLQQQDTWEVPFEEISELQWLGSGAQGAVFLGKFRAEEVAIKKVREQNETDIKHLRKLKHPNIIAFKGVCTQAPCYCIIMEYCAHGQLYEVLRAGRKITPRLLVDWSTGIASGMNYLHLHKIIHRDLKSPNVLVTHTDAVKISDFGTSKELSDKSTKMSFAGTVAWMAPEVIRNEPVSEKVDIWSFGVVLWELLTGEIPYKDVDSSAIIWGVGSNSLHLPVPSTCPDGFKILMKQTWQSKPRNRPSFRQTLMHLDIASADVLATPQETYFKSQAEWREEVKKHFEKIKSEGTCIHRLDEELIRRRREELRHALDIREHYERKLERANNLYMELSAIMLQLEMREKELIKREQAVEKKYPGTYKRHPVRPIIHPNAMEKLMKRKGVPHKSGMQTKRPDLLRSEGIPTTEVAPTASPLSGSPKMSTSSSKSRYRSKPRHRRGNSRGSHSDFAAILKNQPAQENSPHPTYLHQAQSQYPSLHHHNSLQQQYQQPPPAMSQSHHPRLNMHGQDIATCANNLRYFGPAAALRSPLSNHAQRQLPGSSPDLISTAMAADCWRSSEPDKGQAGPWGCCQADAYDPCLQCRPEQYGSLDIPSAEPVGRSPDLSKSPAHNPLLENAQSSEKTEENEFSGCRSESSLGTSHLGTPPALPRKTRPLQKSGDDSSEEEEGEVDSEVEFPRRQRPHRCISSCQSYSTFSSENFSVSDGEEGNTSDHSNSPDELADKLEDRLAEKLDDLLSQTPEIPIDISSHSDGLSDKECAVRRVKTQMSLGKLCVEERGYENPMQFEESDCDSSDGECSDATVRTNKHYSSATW

[3] = target: T3, Mitogen-activated protein kinase kinase kinase 5 (Homo sapiens) (UniProt Q99683); assay: Inhibition of ASK1 at 1 uM; how it was run: as §1
T3 sequence (whole entry): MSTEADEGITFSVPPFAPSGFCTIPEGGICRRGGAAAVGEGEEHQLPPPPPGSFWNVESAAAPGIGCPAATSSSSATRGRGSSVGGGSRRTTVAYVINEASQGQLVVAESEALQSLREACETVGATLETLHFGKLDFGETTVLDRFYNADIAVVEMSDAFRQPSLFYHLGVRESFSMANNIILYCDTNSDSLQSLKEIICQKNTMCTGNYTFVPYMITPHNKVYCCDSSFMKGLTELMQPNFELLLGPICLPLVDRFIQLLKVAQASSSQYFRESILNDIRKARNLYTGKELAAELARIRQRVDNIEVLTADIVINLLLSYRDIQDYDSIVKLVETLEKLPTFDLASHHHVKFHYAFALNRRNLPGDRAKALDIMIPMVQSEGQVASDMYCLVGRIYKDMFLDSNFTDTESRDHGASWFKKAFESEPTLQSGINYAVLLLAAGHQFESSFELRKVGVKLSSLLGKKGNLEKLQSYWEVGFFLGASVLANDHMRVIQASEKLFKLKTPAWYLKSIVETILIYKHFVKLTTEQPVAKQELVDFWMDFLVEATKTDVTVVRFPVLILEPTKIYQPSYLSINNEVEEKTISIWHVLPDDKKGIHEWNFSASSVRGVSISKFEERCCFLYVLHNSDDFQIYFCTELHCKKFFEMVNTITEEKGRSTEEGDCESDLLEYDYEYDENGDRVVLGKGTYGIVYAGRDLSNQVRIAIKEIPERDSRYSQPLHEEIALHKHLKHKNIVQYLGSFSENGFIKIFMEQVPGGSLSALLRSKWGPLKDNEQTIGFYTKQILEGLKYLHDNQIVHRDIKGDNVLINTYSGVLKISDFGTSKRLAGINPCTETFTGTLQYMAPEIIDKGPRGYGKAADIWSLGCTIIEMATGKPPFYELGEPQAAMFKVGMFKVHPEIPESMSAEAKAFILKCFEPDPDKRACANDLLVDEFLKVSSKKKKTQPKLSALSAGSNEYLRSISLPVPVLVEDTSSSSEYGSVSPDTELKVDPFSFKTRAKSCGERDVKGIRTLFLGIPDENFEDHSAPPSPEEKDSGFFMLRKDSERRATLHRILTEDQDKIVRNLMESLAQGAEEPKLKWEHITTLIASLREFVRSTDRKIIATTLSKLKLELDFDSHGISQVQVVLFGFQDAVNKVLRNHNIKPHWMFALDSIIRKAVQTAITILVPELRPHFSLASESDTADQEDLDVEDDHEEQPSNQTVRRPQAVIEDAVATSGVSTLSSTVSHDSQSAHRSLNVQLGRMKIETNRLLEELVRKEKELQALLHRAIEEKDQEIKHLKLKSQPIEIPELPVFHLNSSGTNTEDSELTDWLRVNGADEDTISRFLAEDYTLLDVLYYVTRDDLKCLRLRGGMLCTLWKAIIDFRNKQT

[4] = target: STE20-like serine/threonine-protein kinase (Homo sapiens) (UniProt Q9H2G2); assay: Inhibition of SLK at 1 uM
Chain of STE20-like serine/threonine-protein kinase (Homo sapiens) (Q9H2G2 whole entry, looked up): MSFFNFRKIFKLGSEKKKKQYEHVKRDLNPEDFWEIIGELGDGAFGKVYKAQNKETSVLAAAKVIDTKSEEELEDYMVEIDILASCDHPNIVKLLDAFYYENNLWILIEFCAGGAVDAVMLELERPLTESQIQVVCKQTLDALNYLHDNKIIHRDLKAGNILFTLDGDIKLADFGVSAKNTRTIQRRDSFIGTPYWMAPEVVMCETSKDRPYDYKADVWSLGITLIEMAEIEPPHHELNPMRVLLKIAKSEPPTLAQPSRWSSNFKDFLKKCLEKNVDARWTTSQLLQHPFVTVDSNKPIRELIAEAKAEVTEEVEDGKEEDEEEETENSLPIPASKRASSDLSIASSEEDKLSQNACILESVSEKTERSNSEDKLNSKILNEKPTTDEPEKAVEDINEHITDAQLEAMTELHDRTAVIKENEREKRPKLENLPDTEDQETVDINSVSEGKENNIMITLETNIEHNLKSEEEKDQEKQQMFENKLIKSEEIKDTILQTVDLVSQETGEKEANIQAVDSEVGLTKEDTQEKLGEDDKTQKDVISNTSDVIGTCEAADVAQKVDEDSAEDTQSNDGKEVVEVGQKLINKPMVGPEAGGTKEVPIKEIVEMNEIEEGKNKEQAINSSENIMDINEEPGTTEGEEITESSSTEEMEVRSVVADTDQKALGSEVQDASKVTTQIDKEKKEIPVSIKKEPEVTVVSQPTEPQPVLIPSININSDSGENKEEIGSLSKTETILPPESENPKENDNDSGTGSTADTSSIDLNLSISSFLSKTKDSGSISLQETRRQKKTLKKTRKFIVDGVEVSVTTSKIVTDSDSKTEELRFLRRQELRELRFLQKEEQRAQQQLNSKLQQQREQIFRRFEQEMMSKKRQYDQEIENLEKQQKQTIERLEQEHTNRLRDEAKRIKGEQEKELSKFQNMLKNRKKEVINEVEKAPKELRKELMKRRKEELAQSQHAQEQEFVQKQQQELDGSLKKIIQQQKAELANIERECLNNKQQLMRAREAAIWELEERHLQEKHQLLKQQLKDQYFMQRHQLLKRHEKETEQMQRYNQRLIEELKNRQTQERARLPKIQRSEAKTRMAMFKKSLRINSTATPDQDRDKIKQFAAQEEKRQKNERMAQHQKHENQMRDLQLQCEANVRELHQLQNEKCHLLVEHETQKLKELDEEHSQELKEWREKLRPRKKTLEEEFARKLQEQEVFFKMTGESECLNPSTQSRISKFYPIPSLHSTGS

Measured: inhibition

CN1CCN(c2ccc(-c3cnc4c(c3)N(Cc3cc(F)ccc3F)CCN4)cn2)CC1
< 50%: [1] | [2] | [3] | [4]

CC(=O)N1CCN(c2cc(-c3cnc4c(c3)N(Cc3cc(Cl)ccc3C(F)(F)F)CCN4)ccn2)CC1
< 50%: [1] | [2] | [3] | [4]

CN1CCN(c2ccc(-c3cnc4c(c3)N(Cc3c(F)ccc(F)c3Cl)CCN4)cn2)CC1
< 50%: [1] | [2] | [3] | [4]

FC(F)(F)c1ccc(Cl)cc1CN1CCNc2ncc(-c3ccnc(N4CCNCC4)c3)cc21
< 50%: [1] | [2] | [3] | [4]

CN1CCN(c2ccc(-c3cnc4c(c3)N(Cc3cc(Cl)ccc3Cl)CCN4)cn2)CC1
< 50%: [1] | [2] | [3] | [4]

O=C(c1ccc(-c2cnc3c(c2)N(Cc2cc(Cl)ccc2C(F)(F)F)CCN3)cc1)N1CCC(N2CCCC2)CC1
< 50%: [1] | [3] | [4]

O=C(O)c1ccc(-c2cnc3c(c2)N(Cc2cc(Cl)ccc2C(F)(F)F)CCN3)cc1
< 50%: [1] | [3] | [4]

CN1CCN(c2ccc(-c3cnc4c(c3)N(Cc3cc(Cl)ccc3C(F)(F)F)CCN4)cn2)CC1
< 50%: [1] | [2] | [3] | [4]

O=C(c1ccc(-c2cnc3c(c2)N(Cc2cc(Cl)ccc2C(F)(F)F)CCN3)cc1)N1CCCCC1
< 50%: [1] | [3] | [4]

COC1CCN(C(=O)c2ccc(-c3cnc4c(c3)N(Cc3cc(Cl)ccc3C(F)(F)F)CCN4)cc2)CC1
< 50%: [1] | [3] | [4]
